Experimental data taken from ChEMBL document CHEMBL1147748, “Overlapping, nonidentical binding sites of different classes of nonpeptide antagonists for the human gonadotropin-releasing hormone receptor” (J Med Chem, 2006).

Experiments:
[1] = target: Gonadotropin-releasing hormone receptor (Homo sapiens, UniProt P30968, Y290Q); assay: Displacement of [125I]-His5, D-Tyr6]GnRH from mutant GnRHR, GnRHR Y290Q
[2] = target: Gonadotropin-releasing hormone receptor (Homo sapiens, UniProt P30968, W291F); assay: Displacement of [125I]-His5, D-Tyr6]GnRH from mutant GnRHR, GnRHR W291F
Gonadotropin-releasing hormone receptor (Homo sapiens, UniProt P30968, W291F), sequence (P30968 whole entry W291F): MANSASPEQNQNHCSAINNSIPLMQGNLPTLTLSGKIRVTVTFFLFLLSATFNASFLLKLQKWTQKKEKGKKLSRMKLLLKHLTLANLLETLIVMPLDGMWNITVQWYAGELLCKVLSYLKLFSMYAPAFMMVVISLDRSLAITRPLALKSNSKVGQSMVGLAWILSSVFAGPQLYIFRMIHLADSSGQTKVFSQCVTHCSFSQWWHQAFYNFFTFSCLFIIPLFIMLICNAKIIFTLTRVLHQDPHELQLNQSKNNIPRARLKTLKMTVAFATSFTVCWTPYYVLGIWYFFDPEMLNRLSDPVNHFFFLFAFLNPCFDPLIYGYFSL

[3] = target: Gonadotropin-releasing hormone receptor (Homo sapiens, UniProt P30968, D293N); assay: Displacement of [125I]-His5, D-Tyr6]GnRH from mutant GnRHR, GnRHR D293N
Gonadotropin-releasing hormone receptor (Homo sapiens, UniProt P30968, D293N), sequence (P30968 whole entry D293N): as the sequence (P30968 whole entry W291F) above, with F291W, D293N counted along it
In short: (§1)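 Human GnRH-R (wild type or site-directed point mutant) was transiently expressed in COS-7 cells by electroporation, with cells cultured 36-48 h before membranes were prepared. Membranes (5-20 µg per point) were incubated 2 h at room temperature with 0.3 nM tracer and varying competitor in HEPES pH 7.5, 150 mM NaCl, 0.1% BSA, then filtered and counted.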

[4] = target: Gonadotropin-releasing hormone receptor (Homo sapiens, UniProt P30968, E295K); assay: Displacement of [125I]-His5, D-Tyr6]GnRH from mutant GnRHR, GnRHR E295K; in short: as §1
Gonadotropin-releasing hormone receptor (Homo sapiens, UniProt P30968, E295K), sequence (P30968 whole entry E295K): as the sequence (P30968 whole entry W291F) above, with F291W, E295K counted along it

[5] = target: Gonadotropin-releasing hormone receptor (Homo sapiens, UniProt P30968, L300A); assay: Displacement of [125I]-His5, D-Tyr6]GnRH from mutant GnRHR, GnRHR L300A; in short: as §1
Gonadotropin-releasing hormone receptor (Homo sapiens, UniProt P30968, L300A), sequence (P30968 whole entry L300A): as the sequence (P30968 whole entry W291F) above, with F291W, L300A counted along it

[6] = target: Gonadotropin-releasing hormone receptor (Homo sapiens, UniProt P30968, L300V); assay: Displacement of [125I]-His5, D-Tyr6]GnRH from mutant GnRHR, GnRHR L300V; in short: as §1
[7] = target: Gonadotropin-releasing hormone receptor (Homo sapiens, UniProt P30968, D302Q); assay: Displacement of [125I]-His5, D-Tyr6]GnRH from mutant GnRHR, GnRHR D302Q; in short: as §1
Gonadotropin-releasing hormone receptor (Homo sapiens, UniProt P30968, D302Q), sequence (P30968 whole entry D302Q): as the sequence (P30968 whole entry W291F) above, with F291W, D302Q counted along it

[8] = target: Gonadotropin-releasing hormone receptor (Homo sapiens, UniProt P30968, N305A); assay: Displacement of [125I]-His5, D-Tyr6]GnRH from mutant GnRHR, GnRHR N305A; in short: as §1
[9] = target: Gonadotropin-releasing hormone receptor (Homo sapiens, UniProt P30968, H306A); assay: Displacement of [125I]-His5, D-Tyr6]GnRH from mutant GnRHR, GnRHR H306A; in short: as §1
[10] = target: Gonadotropin-releasing hormone receptor (Homo sapiens, UniProt P30968, H306K); assay: Displacement of [125I]-His5, D-Tyr6]GnRH from mutant GnRHR, GnRHR H306K; in short: as §1
Gonadotropin-releasing hormone receptor (Homo sapiens, UniProt P30968, H306K), sequence (P30968 whole entry H306K): as the sequence (P30968 whole entry W291F) above, with F291W, H306K counted along it

[11] = target: Gonadotropin-releasing hormone receptor (Homo sapiens, UniProt P30968, F309L); assay: Displacement of [125I]-His5, D-Tyr6]GnRH from mutant GnRHR, GnRHR F309L; in short: as §1
Gonadotropin-releasing hormone receptor (Homo sapiens, UniProt P30968, F309L), sequence (P30968 whole entry F309L): as the sequence (P30968 whole entry W291F) above, with F291W, F309L counted along it

[12] = target: Gonadotropin-releasing hormone receptor (Homo sapiens, UniProt P30968, N315A); assay: Displacement of [125I]-His5, D-Tyr6]GnRH from mutant GnRHR, GnRHR N315A; in short: as §1
[13] = target: Gonadotropin-releasing hormone receptor (Homo sapiens, UniProt P30968, W280F); assay: Displacement of [125I]-His5, D-Tyr6]GnRH from mutant GnRHR, GnRHR W280F
[14] = target: Gonadotropin-releasing hormone receptor (Homo sapiens, UniProt P30968, Y284L); assay: Displacement of [125I]-His5, D-Tyr6]GnRH from mutant GnRHR, GnRHR Y284L
Gonadotropin-releasing hormone receptor (Homo sapiens, UniProt P30968, Y284L), sequence (P30968 whole entry Y284L): as the sequence (P30968 whole entry W291F) above, with Y284L, F291W counted along it

[15] = target: Gonadotropin-releasing hormone receptor (Homo sapiens, UniProt P30968, F272L); assay: Displacement of [125I]-His5, D-Tyr6]GnRH from mutant GnRHR, GnRHR F272L; in short: as §1
Gonadotropin-releasing hormone receptor (Homo sapiens, UniProt P30968, F272L), sequence (P30968 whole entry F272L): as the sequence (P30968 whole entry W291F) above, with F272L, F291W counted along it

[16] = target: Gonadotropin-releasing hormone receptor (Homo sapiens, UniProt P30968, N27A); assay: Displacement of [125I]-His5, D-Tyr6]GnRH from mutant GnRHR, GnRHR N27A; in short: as §1
[17] = target: Gonadotropin-releasing hormone receptor (Homo sapiens, UniProt P30968, K115Q); assay: Displacement of [125I]-His5, D-Tyr6]GnRH from mutant GnRHR, GnRHR K115Q; in short: as §1
Gonadotropin-releasing hormone receptor (Homo sapiens, UniProt P30968, K115Q), sequence (P30968 whole entry K115Q): as the sequence (P30968 whole entry W291F) above, with K115Q, F291W counted along it

[18] = target: Gonadotropin-releasing hormone receptor (Homo sapiens, UniProt P30968, L117A); assay: Displacement of [125I]-His5, D-Tyr6]GnRH from mutant GnRHR, GnRHR L117A; in short: as §1
Gonadotropin-releasing hormone receptor (Homo sapiens, UniProt P30968, L117A), sequence (P30968 whole entry L117A): as the sequence (P30968 whole entry W291F) above, with L117A, F291W counted along it

[19] = target: Gonadotropin-releasing hormone receptor (Homo sapiens, UniProt P30968, K121A); assay: Displacement of [125I]-His5, D-Tyr6]GnRH from mutant GnRHR, GnRHR K121A; in short: as §1
[20] = target: Gonadotropin-releasing hormone receptor (Homo sapiens, UniProt P30968, S168I); assay: Displacement of [125I]-His5, D-Tyr6]GnRH from mutant GnRHR, GnRHR S168I
[21] = target: Gonadotropin-releasing hormone receptor (Homo sapiens, UniProt P30968, H182A); assay: Displacement of [125I]-His5, D-Tyr6]GnRH from mutant GnRHR, GnRHR H182A; in short: as §1
[22] = target: Gonadotropin-releasing hormone receptor (Homo sapiens, UniProt P30968, H182E); assay: Displacement of [125I]-His5, D-Tyr6]GnRH from mutant GnRHR, GnRHR H182E; in short: as §1
Gonadotropin-releasing hormone receptor (Homo sapiens, UniProt P30968, H182E), sequence (P30968 whole entry H182E): as the sequence (P30968 whole entry W291F) above, with H182E, F291W counted along it

[23] = target: Gonadotropin-releasing hormone receptor (Homo sapiens, UniProt P30968, S186D); assay: Displacement of [125I]-His5, D-Tyr6]GnRH from mutant GnRHR, GnRHR S186D
[24] = target: Gonadotropin-releasing hormone receptor (Homo sapiens, UniProt P30968, S186K); assay: Displacement of [125I]-His5, D-Tyr6]GnRH from mutant GnRHR, GnRHR S186K
[25] = target: Gonadotropin-releasing hormone receptor (Homo sapiens, UniProt P30968, Q189K); assay: Displacement of [125I]-His5, D-Tyr6]GnRH from mutant GnRHR, GnRHR Q189K; in short: as §1
[26] = target: Gonadotropin-releasing hormone receptor (Homo sapiens, UniProt P30968, Q189P); assay: Displacement of [125I]-His5, D-Tyr6]GnRH from mutant GnRHR, GnRHR Q189P
[27] = target: Gonadotropin-releasing hormone receptor (Homo sapiens, UniProt P30968, K191E); assay: Displacement of [125I]-His5, D-Tyr6]GnRH from mutant GnRHR, GnRHR K191E; in short: as §1
Gonadotropin-releasing hormone receptor (Homo sapiens, UniProt P30968, K191E), sequence (P30968 whole entry K191E): as the sequence (P30968 whole entry W291F) above, with K191E, F291W counted along it

[28] = target: Gonadotropin-releasing hormone receptor (Homo sapiens, UniProt P30968, S203K); assay: Displacement of [125I]-His5, D-Tyr6]GnRH from mutant GnRHR, GnRHR S203K
[29] = target: Gonadotropin-releasing hormone receptor (Homo sapiens, UniProt P30968, E111K); assay: Displacement of [125I]-His5, D-Tyr6]GnRH from mutant GnRHR, GnRHR E111K; in short: as §1
[30] = target: Gonadotropin-releasing hormone receptor (Homo sapiens, UniProt P30968, E111Q); assay: Displacement of [125I]-His5, D-Tyr6]GnRH from mutant GnRHR, GnRHR E111Q; in short: as §1
Gonadotropin-releasing hormone receptor (Homo sapiens, UniProt P30968, E111Q), sequence (P30968 whole entry E111Q): as the sequence (P30968 whole entry W291F) above, with E111Q, F291W counted along it

| SMILES | IC50 [1] | IC50 [2] | IC50 [3] | IC50 [4] | IC50 [5] | IC50 [6] | IC50 [7] | IC50 [8] | IC50 [9] | IC50 [10] | IC50 [11] | IC50 [12] | IC50 [13] | IC50 [14] | IC50 [15] | IC50 [16] | IC50 [17] | IC50 [18] | IC50 [19] | IC50 [20] | also measured |
| --- | --- | --- | --- | --- | --- | --- | --- | --- | --- | --- | --- | --- | --- | --- | --- | --- | --- | --- | --- | --- | --- |
| COc1c(C)cc(-c2[nH]c3ccc(C(C)(C)C(=O)N(CC(C)C)CC(C)C)cc3c2[C@H](C)CNCCc2ccccc2)cc1C | 229 nM | 6.8 nM | 32.6 nM | 9.6 nM | 87.9 nM | 164 nM | 20.6 nM | 3.7 nM | 23.3 nM | 101 nM | 60.1 nM | 47.1 nM | 139 nM | 277 nM | 16.9 nM | 8.8 nM | 27 nM | 4.8 nM | 82.3 nM | 15.2 nM | IC50 [21]: 3.7 nM; IC50 [22]: 7.6 nM; IC50 [23]: 11.3 nM; IC50 [24]: 13.1 nM; IC50 [25]: 15.8 nM; IC50 [26]: 10.8 nM; IC50 [27]: 11 nM; IC50 [28]: 14.6 nM; IC50 [29]: 13.6 nM; IC50 [30]: 11.5 nM |
| CC(C)C[C@H](NC(=O)[C@@H](Cc1ccc(O)cc1)NC(=O)[C@H](Cc1c[nH]cn1)NC(=O)[C@H](CO)NC(=O)[C@H](Cc1c[nH]c2ccccc12)NC(=O)[C@H](Cc1c[nH]cn1)NC(=O)[C@@H]1CCC(=O)N1)C(=O)N[C@@H](CCCN=C(N)N)C(=O)N1CCC[C@H]1C(=O)NCC(N)=O | 192 nM | 60.1 nM | 4.7 nM | 3.1 nM | 18.2 nM | 6.5 nM | 26.5 nM | 12.7 nM | 50.6 nM | 66.2 nM | 37.7 nM | 0.8 nM | 10.3 nM | 186 nM | 4.4 nM | 5.8 nM | 8.2 nM | 4.1 nM | 267 nM | 3.8 nM | IC50 [21]: 6.6 nM; IC50 [22]: 3.6 nM; IC50 [23]: 3.1 nM; IC50 [24]: 4.1 nM; IC50 [25]: 2.4 nM; IC50 [26]: 1.9 nM; IC50 [27]: 3.7 nM; IC50 [28]: 3.1 nM; IC50 [29]: 10.5 nM; IC50 [30]: 3.3 nM |
